Reference: ChEMBL document CHEMBL3856259, “Evaluation of canthinone alkaloids as cerebral protective agents” (Bioorg Med Chem Lett, 2016)
Active and inactive are the calls of the source. No cut-off for these calls is given here.

Test system: not listed separately
Test: Toxicity in Mongolian gerbil assessed as reduction in heart rate at 30 to 100 mg/kg, po
Format: organism-based, Meriones unguiculatus
Settings: in vivo
Procedure, shortened: (§1)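 Heart rate and mean systolic blood pressure recorded in gerbils after oral doses of 30 and 100 mg/kg.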
For `COc1c2n(C)ccc3c-2n(c(=O)c1=O)c1ccccc31`, the Activity was “Non-Toxic”.

Test system: not listed separately
Test: Toxicity in Mongolian gerbil assessed as reduction in systolic blood pressure at 30 to 100 mg/kg, po
Format: organism-based, Meriones unguiculatus
Settings: in vivo
Procedure, shortened: as §1
In the case of `COc1c2n(C)ccc3c-2n(c(=O)c1=O)c1ccccc31`, the Activity is reported as “Non-Toxic”.

Test system: not listed separately
Test: Toxicity in Mongolian gerbil assessed as locomotion-reducing effect at 30 to 100 mg/kg, po
Format: organism-based, Meriones unguiculatus
Settings: in vivo
For `COc1c2n(C)ccc3c-2n(c(=O)c1=O)c1ccccc31`, the Activity was “Non-Toxic”.

Test system: Meriones unguiculatus
Test: Cerebral protective activity in cerebral ischemia-induced Mongolian gerbil assessed as passive avoidance test value at 100 mg/kg, po pretreated for 30 mins followed by bilateral ligation-induced ischemia for 5 mins measured on day 1 post 3 days ischemia induction relative to control
Format: functional
Settings: not given
For `COc1c2n(C)ccc3c-2n(c(=O)c1=O)c1ccc(Br)cc31`, the Activity was “<=40%”. For `COc1c(OC)c2nc(O)cc3c4ccccc4n(c1=O)c23`, the Activity was “<=40%”. For `CCn1ccc2c3n(c(=O)c(=O)cc1-3)c1ccccc21`, the Activity was “<=40%”. With `Cn1c(=O)cc2c3ccccc3n3c(=O)ccc1c23` the Activity was “<=40%”. In the case of `CCc1c2n(C)ccc3c-2n(c(=O)c1=O)c1ccccc31`, the Activity is reported as “<=40%”. For `CCn1ccc2c3n(c(=O)c(=O)c(OC)c1-3)c1ccccc21`, the Activity was “<=40%”. With `C[C@@H]1N[C@H](C(=O)O)Cc2c1[nH]c1ccccc21` the Activity was “<=40%”. For `Cn1ccc2c3n(c(=O)c(=O)cc1-3)c1ccccc21`, the Activity was greater than 80%. `COc1c2n(C)ccc3c-2n(c(=O)c1=O)c1ccccc31` showed an Activity greater than 80%. In the case of `COC(=O)c1nccc2c1[nH]c1ccccc12`, the Activity is reported as “<=40%”. In the case of `COc1c(OC)c2c3c(cc(=O)n2C)c2ccccc2n3c1=O`, the Activity is reported as “<=40%”. In the case of `Cc1c2[nH]c3ccccc3c2cc[n+]1[O-]`, the Activity is reported as “<=40%”. For `[O-][n+]1ccc2c(c1)[nH]c1ccccc12`, the Activity was “<=40%”. In the case of `COc1c(OC)c2nccc3c4ccccc4n(c1=O)c23` [4,5-DIMETHOXYCANTHIN-6-ONE], the Activity is reported as “<=40%”. In the case of `Cn1ccc2c3n(c(=O)c(=O)cc1-3)c1ccc(Br)cc21`, the Activity is reported as “<=40%”. In the case of `COc1c2n(C)ccc3c-2n(c(=O)c1=O)c1c(Br)cc(Br)cc31`, the Activity is reported as “<=40%”. In the case of `COc1ccc2c3ccn(C)c4cc(=O)c(=O)n(c3-4)c2c1`, the Activity is reported as “>=40 - 60%”. For `COc1c(O)c(=O)n2c3ccccc3c3cc(O)nc1c32`, the Activity was “<=40%”. For `COC(=O)[C@@H]1Cc2c([nH]c3ccccc23)[C@H](C)N1`, the Activity was “<=40%”. For `CC[C@@H]1N[C@H](C(=O)O)Cc2c1[nH]c1ccccc21`, the Activity was “<=40%”. In the case of `COc1c(O)c(=O)n2c3ccccc3c3ccnc1c32`, the Activity is reported as “<=40%”. In the case of `Cn1ccc2c3n(c(=O)c(=O)cc1-3)c1c(Br)cc(Br)cc21`, the Activity is reported as “<=40%”.

Test system: Meriones unguiculatus
Test: Cerebral protective activity against kainic acid-induced neuronal necrosis in po dosed Mongolian gerbil administered after kainic acid injection
Format: functional, organism-based
Settings: not given
Procedure, shortened: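 Male Mongolian gerbils (n = 10), fasted overnight, given atropine (5.0 µg/animal) and pentobarbital anesthesia (40 mg/kg ip). Kainic acid in saline at pH 7.4 (0.2 µL of 1.0 µg/µL) infused stereotaxically into right hippocampal CA3 over 4.0 min. Drug dosed orally after the lesion. Perfusion-fixed 4 days later. Surviving CA1 neuron density (/mm) scored. Mean ± SEM.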
In the case of `COc1c2n(C)ccc3c-2n(c(=O)c1=O)c1ccccc31`, the Activity is reported as “Active”.

Test system: Meriones unguiculatus
Test: Cerebral protective activity in cerebral ischemia-induced Mongolian gerbil assessed as reduction in neuronal cell death in CA1 subfields of hippocampus at 30 mg/kg, po administered twice at 3 and 6 hrs after cerebral ischemia induction
Format: functional, organism-based
Settings: not given
Procedure, shortened: (§2)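 Gerbils (n = 10) subjected to bilateral carotid ligation ischemia, then given 30 mg/kg orally at 3 h or at 3 h and 6 h after ischemia. Brains perfusion-fixed in 10% neutral formalin and paraffin-embedded. 5-µm coronal sections stained with H&E. Surviving CA1 hippocampal neurons counted (/mm). Mean ± SEM, Student's t-test.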
In the case of `COc1c2n(C)ccc3c-2n(c(=O)c1=O)c1ccccc31`, the Activity is reported as “Active”.

Test system: Meriones unguiculatus
Test: Cerebral protective activity against ischemia in Mongolian gerbil assessed as reduction in 45Ca2+ accumulation in brain at 30 mg/kg, po administered after cerebral ischemia induction for 15 mins in presence of 45CaCl2 by autoradiographic analysis
Settings: not given
In the case of `COc1c2n(C)ccc3c-2n(c(=O)c1=O)c1ccccc31`, the Activity is reported as “Active”.

Test system: Meriones unguiculatus
Test: Cerebral protective activity in cerebral ischemia-induced Mongolian gerbil assessed as reduction in neuronal cell death at 30 mg/kg, po administered at 3hrs after cerebral ischemia induction
Format: functional, organism-based
Settings: not given
Procedure, shortened: as §2
With `COc1c2n(C)ccc3c-2n(c(=O)c1=O)c1ccccc31` the Activity was “Active”.

Test system: not listed separately
Test: Toxicity in Mongolian gerbil assessed as effect on body temperature at 30 to 100 mg/kg, po
Format: organism-based, Meriones unguiculatus
Settings: in vivo
For `COc1c2n(C)ccc3c-2n(c(=O)c1=O)c1ccccc31`, the Activity was “Non-Toxic”.

Test system: Meriones unguiculatus
Test: Cerebral protective activity in anesthetized cerebral ischemia-induced Mongolian gerbil hippocampus assessed as protective values on density of surviving neurons in CA1 subfields of hippocampus at 100 mg/kg, po pretreated for 30 mins followed by bilateral ligation-induced ischemia for 5 mins measured on day 1 post 3 days ischemia induction by hematoxylin and eosin staining based microscopic analysis relative to control
Format: functional
Settings: not given
Compound `COc1c2n(C)ccc3c-2n(c(=O)c1=O)c1ccc(Br)cc31` has an Activity of -0.8%. With `COc1c(OC)c2nc(O)cc3c4ccccc4n(c1=O)c23` the Activity was 2.8%. Compound `CCn1ccc2c3n(c(=O)c(=O)cc1-3)c1ccccc21` has an Activity of 92.3%. Work on `Cn1c(=O)cc2c3ccccc3n3c(=O)ccc1c23` yielded an Activity of 10.6%. `CCc1c2n(C)ccc3c-2n(c(=O)c1=O)c1ccccc31` showed an Activity of 26.3%. In the case of `CCn1ccc2c3n(c(=O)c(=O)c(OC)c1-3)c1ccccc21`, the Activity is reported as 46.2%. Compound `C[C@@H]1N[C@H](C(=O)O)Cc2c1[nH]c1ccccc21` has an Activity of -13.6%. `Cn1ccc2c3n(c(=O)c(=O)cc1-3)c1ccccc21` showed an Activity of 84.6%. In the case of `COc1c2n(C)ccc3c-2n(c(=O)c1=O)c1ccccc31`, the Activity is reported as 73.1%. With `COC(=O)c1nccc2c1[nH]c1ccccc12` the Activity was 30.1%. For `COc1c(OC)c2c3c(cc(=O)n2C)c2ccccc2n3c1=O`, the Activity was 24.3%. In the case of `Cc1c2[nH]c3ccccc3c2cc[n+]1[O-]`, the Activity is reported as 14.2%. `[O-][n+]1ccc2c(c1)[nH]c1ccccc12` gave an Activity of 13.8%. `COc1c(OC)c2nccc3c4ccccc4n(c1=O)c23` [4,5-DIMETHOXYCANTHIN-6-ONE] gave an Activity of 20.8%. In the case of `Cn1ccc2c3n(c(=O)c(=O)cc1-3)c1ccc(Br)cc21`, the Activity is reported as 27.3%. For `COc1c2n(C)ccc3c-2n(c(=O)c1=O)c1c(Br)cc(Br)cc31`, the Activity was -8.1%. In the case of `COc1ccc2c3ccn(C)c4cc(=O)c(=O)n(c3-4)c2c1`, the Activity is reported as 53.8%. In the case of `COc1c(O)c(=O)n2c3ccccc3c3cc(O)nc1c32`, the Activity is reported as 26.2%. Compound `COC(=O)[C@@H]1Cc2c([nH]c3ccccc23)[C@H](C)N1` has an Activity of 18.6%. `CC[C@@H]1N[C@H](C(=O)O)Cc2c1[nH]c1ccccc21` showed an Activity of 10.9%. For `COc1c(O)c(=O)n2c3ccccc3c3ccnc1c32`, the Activity was 13.9%. `Cn1ccc2c3n(c(=O)c(=O)cc1-3)c1c(Br)cc(Br)cc21` gave an Activity of 3%.
